pIC50: −log10 of the molar value. Activity calls are given as the source filed them. No cut-off for these calls is given here.
Key:
[1] = target: T1, Aurora kinase A (Homo sapiens, UniProt O14965); assay: Inhibition of Aurora A (unknown origin) incubated for 40 mins in presence of ATP by Kinase-glo luminescence assay
T1 sequence (O14965 whole entry): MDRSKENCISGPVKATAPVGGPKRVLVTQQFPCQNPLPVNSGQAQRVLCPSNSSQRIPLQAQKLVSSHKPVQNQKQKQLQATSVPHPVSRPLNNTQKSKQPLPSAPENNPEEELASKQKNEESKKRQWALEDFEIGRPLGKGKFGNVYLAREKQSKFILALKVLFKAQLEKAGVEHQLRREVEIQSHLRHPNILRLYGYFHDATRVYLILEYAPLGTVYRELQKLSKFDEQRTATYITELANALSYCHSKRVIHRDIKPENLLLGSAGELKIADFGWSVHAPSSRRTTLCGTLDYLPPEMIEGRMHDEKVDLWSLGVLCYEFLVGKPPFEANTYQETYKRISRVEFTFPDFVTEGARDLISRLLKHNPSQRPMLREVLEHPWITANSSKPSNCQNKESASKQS

[2] = target: T2, Aurora kinase B (Homo sapiens, UniProt Q96GD4); assay: Inhibition of Aurora B (unknown origin) incubated for 40 mins in presence of ATP by Kinase-glo luminescence assay
T2 sequence (Q96GD4 whole entry): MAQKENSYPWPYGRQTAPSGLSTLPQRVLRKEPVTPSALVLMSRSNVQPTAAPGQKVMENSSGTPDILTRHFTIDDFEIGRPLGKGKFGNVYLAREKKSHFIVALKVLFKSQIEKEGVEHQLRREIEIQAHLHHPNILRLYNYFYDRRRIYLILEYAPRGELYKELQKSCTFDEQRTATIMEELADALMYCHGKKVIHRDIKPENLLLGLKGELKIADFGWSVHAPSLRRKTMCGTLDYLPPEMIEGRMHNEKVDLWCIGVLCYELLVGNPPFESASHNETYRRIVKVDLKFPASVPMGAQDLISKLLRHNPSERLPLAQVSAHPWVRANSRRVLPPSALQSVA
How it was run: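 Kinase reaction at 30 °C for 40 min in 40 mM Tris pH 7.4, 10 mM MgCl2, 0.1 mg/ml BSA, 1 mM DTT, 10 µM ATP, kinase plus substrate; compounds added from 10% DMSO dilutions (1% DMSO final). Remaining ATP measured by Kinase-Glo Plus luminescence; IC50 from nonlinear regression, normalized dose-response fit.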

[3] = test system: HCT-116; assay: Antiproliferative activity against human HCT116 cells assessed as reduction in cell growth measured after 72 hrs by CCK8 assay; assay type: functional, cell-based; settings: HCT-116, 72 h
[4] = Cytotoxicity against HCoEpiC assessed as reduction in cell growth measured after 72 hrs by CCK8 assay; settings: Homo sapiens
[5] = test system: HUVEC; assay: Cytotoxicity against HUVEC assessed as reduction in cell growth measured after 72 hrs by CCK8 assay; assay type: cell-based; settings: Homo sapiens
[6] = target: T3, JAK2/JAK3 (Homo sapiens) (UniProt P52333+O60674); assay: Inhibition of JAK2/3 in human K562 cells assessed as inhibition of STAT3 phosphorylation at 1 to 20 uM measured after 48 hrs by Western blot analysis; assay type: cell-based; settings: dose 1-20 µM
T3 sequence (O60674 whole entry, looked up): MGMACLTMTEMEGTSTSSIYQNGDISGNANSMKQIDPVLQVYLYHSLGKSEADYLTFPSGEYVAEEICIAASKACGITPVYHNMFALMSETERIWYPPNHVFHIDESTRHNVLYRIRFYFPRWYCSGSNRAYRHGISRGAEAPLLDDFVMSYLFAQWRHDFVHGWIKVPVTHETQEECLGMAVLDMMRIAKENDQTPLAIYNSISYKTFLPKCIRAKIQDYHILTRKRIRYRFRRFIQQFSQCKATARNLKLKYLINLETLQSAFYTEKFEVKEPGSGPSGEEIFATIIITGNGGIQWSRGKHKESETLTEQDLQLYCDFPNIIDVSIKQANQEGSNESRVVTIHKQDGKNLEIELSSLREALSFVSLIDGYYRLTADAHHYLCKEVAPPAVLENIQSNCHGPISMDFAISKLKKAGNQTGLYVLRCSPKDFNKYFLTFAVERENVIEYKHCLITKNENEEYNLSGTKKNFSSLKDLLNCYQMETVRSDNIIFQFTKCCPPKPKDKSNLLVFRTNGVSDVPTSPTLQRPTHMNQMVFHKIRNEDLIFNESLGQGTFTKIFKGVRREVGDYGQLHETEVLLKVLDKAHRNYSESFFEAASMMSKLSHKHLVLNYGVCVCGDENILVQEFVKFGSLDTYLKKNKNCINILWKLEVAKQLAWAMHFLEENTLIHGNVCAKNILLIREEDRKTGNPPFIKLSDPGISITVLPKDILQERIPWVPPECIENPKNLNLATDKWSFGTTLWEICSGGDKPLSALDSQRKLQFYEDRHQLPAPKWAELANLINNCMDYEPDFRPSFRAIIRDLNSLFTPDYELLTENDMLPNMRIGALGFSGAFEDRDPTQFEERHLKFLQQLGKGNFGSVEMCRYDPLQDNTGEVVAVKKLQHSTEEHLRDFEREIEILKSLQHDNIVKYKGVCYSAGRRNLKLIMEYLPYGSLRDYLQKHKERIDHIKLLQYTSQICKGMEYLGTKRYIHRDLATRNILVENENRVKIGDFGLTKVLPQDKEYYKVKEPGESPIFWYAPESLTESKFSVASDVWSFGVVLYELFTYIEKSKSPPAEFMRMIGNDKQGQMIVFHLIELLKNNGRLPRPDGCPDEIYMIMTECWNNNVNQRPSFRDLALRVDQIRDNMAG
T3 sequence (P52333 whole entry, looked up): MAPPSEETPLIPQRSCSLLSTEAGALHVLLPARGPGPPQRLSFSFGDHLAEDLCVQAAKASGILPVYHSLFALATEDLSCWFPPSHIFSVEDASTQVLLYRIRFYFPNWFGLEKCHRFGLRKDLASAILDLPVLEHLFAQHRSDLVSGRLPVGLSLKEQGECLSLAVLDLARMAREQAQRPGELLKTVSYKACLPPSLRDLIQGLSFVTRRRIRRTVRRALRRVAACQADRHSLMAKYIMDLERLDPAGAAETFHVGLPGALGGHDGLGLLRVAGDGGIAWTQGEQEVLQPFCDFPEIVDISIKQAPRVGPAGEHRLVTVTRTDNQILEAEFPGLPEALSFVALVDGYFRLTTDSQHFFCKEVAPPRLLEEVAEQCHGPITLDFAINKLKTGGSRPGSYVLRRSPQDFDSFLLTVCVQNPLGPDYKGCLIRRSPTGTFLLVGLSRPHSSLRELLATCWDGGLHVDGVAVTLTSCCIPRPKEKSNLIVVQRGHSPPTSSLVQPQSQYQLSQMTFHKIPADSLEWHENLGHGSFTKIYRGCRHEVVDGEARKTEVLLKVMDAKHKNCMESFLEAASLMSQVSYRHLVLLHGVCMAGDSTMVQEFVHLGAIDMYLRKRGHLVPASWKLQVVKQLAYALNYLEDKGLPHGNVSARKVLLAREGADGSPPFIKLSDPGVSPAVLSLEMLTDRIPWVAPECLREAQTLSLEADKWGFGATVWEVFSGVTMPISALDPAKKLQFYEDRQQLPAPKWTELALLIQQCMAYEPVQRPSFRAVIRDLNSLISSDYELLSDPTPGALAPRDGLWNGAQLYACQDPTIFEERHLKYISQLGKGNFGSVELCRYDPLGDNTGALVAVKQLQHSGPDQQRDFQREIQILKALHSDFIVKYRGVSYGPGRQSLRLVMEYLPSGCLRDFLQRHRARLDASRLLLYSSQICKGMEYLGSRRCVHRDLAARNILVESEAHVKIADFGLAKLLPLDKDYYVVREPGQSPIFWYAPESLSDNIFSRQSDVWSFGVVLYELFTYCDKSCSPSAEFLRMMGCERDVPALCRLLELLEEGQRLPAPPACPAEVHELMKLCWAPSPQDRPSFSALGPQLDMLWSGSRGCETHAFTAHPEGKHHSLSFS
How it was run: (§1)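 K562 or HCT116 cells treated 48 h at 1, 10 and 20 µM alongside untreated control; lysed in cold RIPA, protein by BCA, SDS-PAGE, nitrocellulose transfer, 5% milk block, primary antibody overnight at 4 °C, secondary 1 h; p-Aurora A, p-Aurora B, p-STAT3, p-STAT5 probed with GAPDH loading control.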

[7] = target: T3, JAK2/JAK3 (Homo sapiens); assay: Inhibition of JAK2/3 in human K562 cells assessed as inhibition of STAT5 phosphorylation at 1 to 20 uM measured after 48 hrs by Western blot analysis; assay type: cell-based; settings: dose 1-20 µM; how it was run: as §1
[8] = target: T3, JAK2/JAK3 (Homo sapiens); assay: Inhibition of JAK2/3 in human HCT116 cells assessed as inhibition of STAT3 phosphorylation at 1 to 20 uM measured after 48 hrs by Western blot analysis; assay type: cell-based; settings: HCT-116, dose 1-20 µM; how it was run: as §1
[9] = target: T2, Aurora kinase B; assay: Inhibition of Aurora B phosphorylation in human K562 cells incubated for 48 hrs by Western blot analysis; assay type: cell-based; settings: dose 1-20 µM; how it was run: as §1
[10] = target: T4, Aurora kinase A (Homo sapiens) (UniProt O14965); assay: Inhibition of Aurora A phosphorylation in human HCT116 cells incubated for 48 hrs by Western blot analysis; assay type: cell-based; settings: HCT-116, dose 1-20 µM; how it was run: as §1
T4 sequence (whole entry): T1 sequence (O14965 whole entry)

[11] = target: T2, Aurora kinase B; assay: Inhibition of Aurora B phosphorylation in human HCT116 cells incubated for 48 hrs by Western blot analysis; assay type: cell-based; settings: HCT-116, dose 1-20 µM; how it was run: as §1
[12] = test system: K562; assay: Cell cycle arrest in human K562 cells assessed as accumulation of diploid cells at G2 phase at 1 uM incubated for 48 hrs by propidium iodide staining based flow cytometric analysis (reference value: 7.73 %); assay type: functional
[13] = test system: K562; assay: Cell cycle arrest in human K562 cells assessed as accumulation of diploid cells at S phase at 1 uM incubated for 48 hrs by propidium iodide staining based flow cytometric analysis (reference value: 35.94 %); assay type: functional
[14] = test system: K562; assay: Cell cycle arrest in human K562 cells assessed as accumulation of diploid cells at G1 phase at 10 uM incubated for 48 hrs by propidium iodide staining based flow cytometric analysis (reference value: 56.33 %); assay type: functional
[15] = test system: K562; assay: Cell cycle arrest in human K562 cells assessed as accumulation of diploid cells at G2 phase at 10 uM incubated for 48 hrs by propidium iodide staining based flow cytometric analysis (reference value: 7.73 %); assay type: functional
[16] = test system: K562; assay: Cell cycle arrest in human K562 cells assessed as accumulation of diploid cells at S phase at 10 uM incubated for 48 hrs by propidium iodide staining based flow cytometric analysis (reference value: 35.94 %); assay type: functional
[17] = test system: K562; assay: Cell cycle arrest in human K562 cells assessed as accumulation of diploid cells at G1 phase at 20 uM incubated for 48 hrs by propidium iodide staining based flow cytometric analysis (reference value: 56.33 %); assay type: functional
[18] = test system: HCT-116; assay: Cell cycle arrest in human HCT116 cells assessed as accumulation of diploid cells at G1 phase at 1 uM incubated for 48 hrs by propidium iodide staining based flow cytometric analysis (reference value: 77.62 %); assay type: functional
[19] = test system: HCT-116; assay: Cell cycle arrest in human HCT116 cells assessed as accumulation at […] phase at 1 uM incubated for 48 hrs by propidium iodide staining based flow cytometric analysis (reference value: 2.01 %); assay type: functional
[20] = test system: HCT-116; assay: Cell cycle arrest in human HCT116 cells assessed as accumulation of diploid cells at G1 phase at 10 uM incubated for 48 hrs by propidium iodide staining based flow cytometric analysis (reference value: 77.62 %); assay type: functional
[21] = test system: HCT-116; assay: Cell cycle arrest in human HCT116 cells assessed as accumulation of diploid cells at G2 phase at 10 uM incubated for 48 hrs by propidium iodide staining based flow cytometric analysis (reference value: 10.46 %); assay type: functional
[22] = test system: HCT-116; assay: Cell cycle arrest in human HCT116 cells assessed as accumulation of diploid cells at S phase at 10 uM incubated for 48 hrs by propidium iodide staining based flow cytometric analysis (reference value: 11.92 %); assay type: functional
[23] = test system: HCT-116; assay: Cell cycle arrest in human HCT116 cells assessed as accumulation at […] phase at 10 uM incubated for 48 hrs by propidium iodide staining based flow cytometric analysis (reference value: 2.01 %); assay type: functional
[24] = organism: Homo sapiens; assay: Selectivity for JAK2 (unknown origin) over Aurora A (unknown origin)
[25] = organism: Homo sapiens; assay: Selectivity for JAK3 (unknown origin) over Aurora A (unknown origin)
[26] = test system: HCT-116; assay: Cell cycle arrest in human HCT116 cells assessed as accumulation of diploid cells at G2 phase at 20 uM incubated for 48 hrs by propidium iodide staining based flow cytometric analysis (reference value: 10.46 %); assay type: functional
[27] = test system: HCT-116; assay: Cell cycle arrest in human HCT116 cells assessed as accumulation of diploid cells at S phase at 20 uM incubated for 48 hrs by propidium iodide staining based flow cytometric analysis (reference value: 11.92 %); assay type: functional

pIC50 [1]: 6.03 | pIC50 [2]: 6.23 | pIC50 [3]: 4.82 | inhibition [6]: Active | inhibition [7]: Active | inhibition [8]: Active | inhibition [9]: Dose-dependent effect | inhibition [10]: Dose-dependent effect | inhibition [11]: Dose-dependent effect | Selectivity ratio [24]: 20 | Selectivity ratio [25]: 20
Compound: O=C(Nc1c[nH]nc1-c1nc(-c2ccc(CN3CCOCC3)cc2)c[nH]1)c1cccc(Cl)c1
pIC50 [4]: 4.50 | pIC50 [5]: 4.54 | Activity [12]: 8.12% | Activity [13]: 35.82% | Activity [14]: 47.87% | Activity [15]: 16.27% | Activity [16]: 35.86% | Activity [17]: 45.9% | Activity [18]: 72.2% | Activity [19]: 2% | Activity [20]: 66.57% | Activity [21]: 16.16% | Activity [22]: 17.27% | Activity [23]: 2.01% | Activity [26]: 24.55% | Activity [27]: 17.92%

Source: ChEMBL document CHEMBL4706620, “Design, synthesis, biological activity evaluation of 3-(4-phenyl-1H-imidazol-2-yl)-1H-pyrazole derivatives as potent JAK 2/3 and aurora A/B kinases multi-targeted inhibitors” (Eur J Med Chem, 2021)
